RBBP9 inhibitor = human RBBP9 hydrolase inhibition; recombinant RBBP9, FP-Rh probe fluorescence polarization; O75884; inhibition, % at 7.94 µM; hit rate 0.2% among 220,000; AID 1515;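 active = inhibition above the campaign mean of all tested compounds plus 3 SD, cut at about 14% in these data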
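system = RBBP9 protein | input = RBBP9 at 2.5 µM in dispensed solution, before mixing | measured by = fluorescence polarization (mP), excitation 525 nm, emission 598 nm | incubation = enzyme-compound preincubation 30 min, then probe labeling 45 min, 25 °C | buffer or medium = Tris-NaCl-Pluronic buffer, pH 8.0 | compound = single dose 7.94 µM | also added = FP-Rh probe, 375 nM dispensing solution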
p47phox inh = p47phox (human) inhibition; p47phox/p22phox peptide binding, fluorescence polarization, 2 h; inhibition, % at 24.7 µM; P14598; hit rate 0.53% among 220,000
14-3-3 Bad inh = disrupts binding of bovine 14-3-3 zeta to phospho-Bad peptide; hit rate 0.71% among 220,000; inhibition, % at 21.7 µM; TR-FRET 14-3-3zeta/Dy647-pBad peptide displacement, 1 h; AID 781;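 active = inhibition above about 70%, limit read from the data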
eIF4E 4G PPI = eIF4E/eIF4G interaction inhibition in translation initiation; P63073+Q04637; TR-FRET eIF4E-eIF4GI(517-606) binding, 2 h; inhibition, % at 21.7 µM; hit rate 0.37% among 220,000; AID 782
WT yeast gro inh = growth inhibition of WT yeast, mitochondrial fusion screen | mitochondrial fusion phenotypic screen, WT strain | inhibition, % at 10 µM | hit rate 2.1% among 190,000; in the data active = inhibition above about 58%; tested in S. cerevisiae
EBV gp42 block = blocks Epstein-Barr virus glycoprotein 42 binding; Q1HVG2; Fluorescence polarization binding assay, mP read-out; inhibition, % (tested at 21.74 µM); hit rate 0.42% among 220,000; in the data active = inhibition above about 50%
Large screens that a line does not name were inactive; [ ] = another dose, or the depositor's remark. Shown are actives, neighbours in structure and some others; about 3.7% of the full set was active somewhere.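 The calls were made as follows, unless noted: active = inhibition above about 30% (limit read from the data); inactive = the rest.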

COc1cc(/C=C(\C#N)c2nc3ccccc3[nH]2)cc(OC)c1O	eIF4E 4G PPI 30
CC(C)Oc1ccccc1OCCCOc1cccc2cccnc12	WT yeast gro inh 81.4
COC(=O)c1sccc1NC(=O)CSCCc1ccccn1	none
O=C(NCCCN1CCOCC1)c1ccccc1-c1ccccc1	WT yeast gro inh 74
C=CCc1c(C)nc(N2CCSCC2)[nH]c1=O	none (no result: WT yeast gro inh)
CC(C)(C)c1ccc(CSc2nnc(-c3ccccn3)n2Cc2ccco2)cc1	WT yeast gro inh 64
Cc1cc(C)n2nc(-c3ccco3)nc2n1	none
Cc1cccc(N2CCN(Cc3ccoc3)CC2)c1C	14-3-3 Bad inh 74
Cc1ccc([N+](=O)[O-])cc1N=Cc1ccc(Br)s1	14-3-3 Bad inh 73.5
CCCCc1c(C)nc2ccc(Br)cc2c1SCCC#N	WT yeast gro inh 60.4
CC(=O)Oc1c(C)cc(Cl)cc1C(=O)Nc1ccc([N+](=O)[O-])cc1Cl	WT yeast gro inh 85
CCOC(=O)C1CCCN(Cc2ccc(O)c(OC)c2)C1 (stereo not drawn)	none
CCN1CCc2c(sc(NC(=O)Nc3ccc(Cl)c(Cl)c3)c2C(N)=O)C1	WT yeast gro inh 77.2
Cc1ccc(C(=O)NNC(=S)NC(=O)COc2ccccc2)cc1	WT yeast gro inh 84.2
O=c1[nH]nc(N2CCOCC2)c(=O)[nH]1	none (no result: WT yeast gro inh)
CC(=O)OCc1c(C)cc(C)c(/C=C(/C#N)C(N)=O)c1C	none
O=C(O/N=C1/CCCc2occc21)c1ccc(Cl)cc1Cl	none (no result: WT yeast gro inh)
Oc1cccc(C(O)CNCc2ccc(OCc3ccc(Cl)cc3Cl)cc2)c1 (stereo not drawn)	WT yeast gro inh 88
CC(NCCc1ccc(O)cc1)C(O)c1ccc(O)cc1 (stereo not drawn)	none
O=C(CSc1nnc(-c2cnccn2)n1Cc1ccco1)c1ccc(Cl)cc1	none
O=[N+]([O-])c1ccc(NC(=S)NCCc2ccccc2)cc1	WT yeast gro inh 81.4
O=C(O)CSc1nnc(-c2ccc(S(=O)(=O)N3CCCC3)cc2)n1Cc1ccco1	14-3-3 Bad inh 85
COc1ccc(-c2cn[nH]c2-c2ccc(OCc3ccc([N+](=O)[O-])cc3)cc2O)cc1	p47phox inh 34.9, WT yeast gro inh 68.2
COc1ccc(C(=O)OCc2csc(C)n2)c(O)c1	none
COc1ccccc1S(=O)(=O)Nc1ccc2cn[nH]c2c1	none
CCCCn1c(CN2C(=O)c3ccccc3C2=O)nc2ccccc2c1=O	none
CCCCCC(=O)Nc1cc(N(C)C)nc2ccccc12	WT yeast gro inh 63.7 (no result: p47phox inh, 14-3-3 Bad inh, eIF4E 4G PPI, EBV gp42 block)
Cc1nc2ccccc2c2oc(C(=O)N3CCN(C4CCCCC4)CC3)cc12	none
CC(CC(=O)NCC1CCCO1)c1ccccc1 (stereo not drawn)	none
COc1cc(NC(=O)CSc2cc(C)c3cc(C)cc(C)c3n2)c(C(=O)O)cc1OC	none (no result: WT yeast gro inh)
CCN(CC)C(=O)c1ccc(-c2nnc(OC)c3ccccc23)cc1	none (no result: WT yeast gro inh)
Cc1cc(OCCOc2cccc3cccnc23)cc(C)c1Cl	none (no result: 14-3-3 Bad inh, eIF4E 4G PPI, WT yeast gro inh)
COCCN(C(=O)CN1CCN(S(=O)(=O)c2ccc(F)cc2)CC1)c1c(N)n(Cc2ccccc2)c(=O)[nH]c1=O	none
O=c1cc(/C=C/c2ccccc2)oc2c1ccc1ccccc12	WT yeast gro inh 80.5
CCOC(=O)C(C)Sc1ccc2nnc(-c3ccc(F)cc3)n2n1 (stereo not drawn)	eIF4E 4G PPI 51
COc1ccccc1NC(=O)Nc1nn(C)c2cccc(OC)c12	none (no result: WT yeast gro inh)
O=C(O)c1ccccc1C(=O)Nc1nccs1	eIF4E 4G PPI 71.8
COc1ccccc1CNC(=S)Nc1cc(C)ccc1C	WT yeast gro inh 66
NS(=O)(=O)c1cccc(-n2cnnn2)c1	none (no result: WT yeast gro inh)
CCOC(=O)C1(CC)CC(CSc2nc3ccccc3[nH]2)OC1=O (stereo not drawn)	14-3-3 Bad inh 72
CCOC(=O)c1cc([N+](=O)[O-])c([N+](=O)[O-])cc1NC(C)=O	WT yeast gro inh 76.3
Cc1nc(N2CCOCC2)sc1C=O	none
CC(C)C(=O)Nc1ccc(NC(=O)c2cccc(F)c2)cn1	14-3-3 Bad inh 76
S=C(NCc1cccc(Cl)c1)NC1CCCCC1	WT yeast gro inh 66
COc1cc(OC)c(OC)cc1/C=N/Nc1ncnc2c1[nH]c1ccccc12	none
CC(C)N1C(=O)C(O)(C2COC(C)(C)CC2=O)c2ccccc21 (stereo not drawn)	14-3-3 Bad inh 71
COC(=O)c1ccccc1NC(=O)C1CC(c2ccc(F)cc2)=NO1 (stereo not drawn)	none
NNc1nc(N)c2c(n1)-c1ccccc1CC21CCCC1	14-3-3 Bad inh 82[fluorescence artefact?]
O=C(CSc1nnc2n1CCCN2C(=S)Nc1ccc(Cl)cc1)c1ccccc1	WT yeast gro inh 65.3
Nc1ccc(N(c2ccccc2)c2ccc(N)cc2)cc1	eIF4E 4G PPI 40.6[fluorescence artefact?]
CCc1ccccc1NC(=O)C1CC(c2ccc(F)cc2)=NO1 (stereo not drawn)	p47phox inh 33
O=C(N/N=C/c1c[nH]c2ccccc12)C1COc2ccccc2O1 (stereo not drawn)	14-3-3 Bad inh 82[fluorescence artefact?], eIF4E 4G PPI 48
CCOC(=O)C1CCCCN1Cc1cc(Cl)ccc1O (stereo not drawn)	none (no result: 14-3-3 Bad inh, eIF4E 4G PPI)
CC(c1ccccc1)C1CC(=O)N(Cc2ccccc2)C1=O (stereo not drawn)	none
N#CC(C#N)=c1ccc2c(c1)N1C3=C(CCCC3)CC3CCCCC31N=2 (stereo not drawn)	WT yeast gro inh 73
Cc1cc(NC(=O)c2ccc(Cl)cc2)c(C)cc1O	none
O=C(NC12CC3CC(CC(C3)C1)C2)c1ccc(-c2cccc(Cl)c2)o1	WT yeast gro inh 66
COc1ccc(CCN2C(=O)CSC2=Nc2ccc(C)cc2C)cc1OC	none (no result: WT yeast gro inh)
CC(C)N(N=Nc1ccc([N+](=O)[O-])cc1)C(C)C	none
C=CCn1c(SC)nnc1-c1ccc2ncccc2c1	none (no result: WT yeast gro inh)
Cc1cc(C)nc(NC(=O)c2ccc([N+](=O)[O-])o2)n1	none
Cc1cc(-c2nn(-c3ccccc3F)cc2CN2CCN(c3ccccn3)CC2)c(C)s1	WT yeast gro inh 66
C/C=C/C=N/NC(=O)CN(c1ccc(Br)cc1)S(=O)(=O)c1ccccc1	none
CCOC(=O)c1oc2cccc(O)c2c1CN(Cc1ccccc1)C(C)=O	p47phox inh 32.8
CN(C)C(=O)CSc1nnc(CCCCCNC(=O)OC(C)(C)C)o1	WT yeast gro inh 65
Cc1cc(Cl)c(S(=O)(=O)N2CCN(c3ccc(F)cc3)CC2)cc1OCC(=O)NC1CCCCC1	none
C=CCNc1nc(Nc2ccc([N+](=O)[O-])cc2)nc(OC)n1	none
